This is a sample that favours compounds with a hit; in the whole collection about 3.2% have one here.
Ecoli rRNA inh: selective bacterial rRNA inhibition in E. coli; E. coli WT GFP vs humanized-ribosome RFP mutants, fluorescence, 24 h; stronger effect = lower value; DMSO median 0, no signal -100; GFP signal change (wild-type ribosome), % (no concentration beside the values); hit rate 1.6% among 350,000;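 active = significant combined selectivity score with lowered wild-type GFP, culture density cut under 30%, mutant RFP and density less affected; inactive = any of these conditions unmet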
MLL AF4-AF9 inh: inhibitors of human MLL-AF4/AF9 interaction; P42568; AlphaScreen, biotin-AF4 peptide binding to FLAG-AF9; inhibition, % at 10 µM; hit rate 0.47% among 350,000; AID 651704;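 active = every replicate reaching a set inhibition limit, whatever the replicate mean, cut at about 25% in these data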;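 also: 0% = plate neutral control median and 100% = total signal loss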
Target sequence (P42568 whole entry, looked up): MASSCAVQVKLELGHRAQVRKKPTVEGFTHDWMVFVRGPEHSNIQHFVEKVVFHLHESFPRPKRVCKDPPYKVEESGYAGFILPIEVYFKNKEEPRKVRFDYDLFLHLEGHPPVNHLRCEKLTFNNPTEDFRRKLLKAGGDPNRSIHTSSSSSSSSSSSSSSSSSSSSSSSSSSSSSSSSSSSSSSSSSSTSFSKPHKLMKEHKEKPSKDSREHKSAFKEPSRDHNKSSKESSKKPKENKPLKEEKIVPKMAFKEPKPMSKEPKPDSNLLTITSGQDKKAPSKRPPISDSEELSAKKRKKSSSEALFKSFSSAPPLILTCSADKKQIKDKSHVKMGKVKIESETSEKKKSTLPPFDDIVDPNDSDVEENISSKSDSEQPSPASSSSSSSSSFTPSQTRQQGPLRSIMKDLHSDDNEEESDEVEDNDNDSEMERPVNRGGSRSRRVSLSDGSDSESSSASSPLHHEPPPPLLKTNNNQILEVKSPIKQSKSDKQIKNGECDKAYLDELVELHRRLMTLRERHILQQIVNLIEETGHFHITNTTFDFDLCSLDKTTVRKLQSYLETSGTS
PfHsp90 set2: reduces growth (ATP signal) of yeast expressing P. falciparum Hsp90 | S. cerevisiae expressing PfHsp90, BacTiter-Glo ATP, 48 h; yeast lacking PDR1 and PDR3 efflux regulators | inhibition, % at 9.4 µM | hit rate 0.32% among 310,000 | AID 504621;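 active = every replicate shows inhibition above about 80%, whatever the replicate mean, limit read from the data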;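 also: 0% = DMSO neutral controls and 100% = 20 µM radicicol positive controls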
S100A4 MyoIIA: blocks human S100A4 binding to myosin IIA peptide. P26447. S100A4/TAMRA-MyoIIA peptide fluorescence polarization. inhibition, % at 10.7 µM. hit rate 0.14% among 360,000. AID 652163;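 active = mean inhibition of at least 70% across replicates, with every replicate also reaching that level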
Target sequence (P26447 whole entry, looked up): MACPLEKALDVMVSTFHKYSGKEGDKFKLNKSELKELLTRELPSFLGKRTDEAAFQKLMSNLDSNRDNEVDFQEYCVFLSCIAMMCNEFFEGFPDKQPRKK
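Material: S100A4 monomer protein / Buffer or medium: 50 mM HEPES pH 7.2, 10 mM CaCl2, 100 mM KCl / Times: 5 min incubation before reading / Benchmarks: neutral control DMSO, positive control TFP / Reagent: labelled myosin peptide probe, 5 nM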
DENV2 CPE: protects cells from dengue virus 2 cytopathic effect; DENV2-infected cells, cytopathic effect rescue, plate reader; hit rate 1.7% among 350,000; AID 651640; CPE inhibition, % at 9.99 µM; in the data active = CPE inhibition above about 20%, passing the limit was not always enough; tested in BHK-21 cells;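 also: 0% = median of neutral control wells and 100% = median of positive control wells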
Cneo AK release: causes C. neoformans cell lysis; adenylate kinase release luminescence, 4 h; normalised: neutral wells 0, clomiphene wells 100; lysis activity, % at 15 µM; hit rate 0.2% among 360,000;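 active = mean lysis activity across replicates of at least 80%, whatever share of replicates individually reach that level; inactive = mean lysis activity below 80%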
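Material: C. neoformans cells | Amount: Yeast cell density of 5 × 10^6 cells/mL | Medium: Fresh YPD growth medium | Dosing: Single dose | Times: Static 4 h at 37 °C with compound, 1 h detection | Detection: AK luminescence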
The depositor's hits bear a star; ? = inconclusive; . = not tested or not shown; ! = a repeat was not active.

SMILES	Ecoli rRNA inh	MLL AF4-AF9 inh	PfHsp90 set2	S100A4 MyoIIA	DENV2 CPE	Cneo AK release
Cc1cc(C)cc(C(=O)Nc2ccc(N3CCCC3)cc2)c1	-29.9*	11.5	-12.7	-5.7	-0.2	.
CC(C)c1cn(CC[C@H]2CC[C@H](NC(=O)C3CCCC3)[C@@H](CO)O2)nn1	0.5	-4.1	.	-10.5	18.2	44.6
O=C(C[C@@H]1C/C=C\C[C@@H](Cc2ccc(F)cc2)C(=O)OC[C@H]2CCCN2C1=O)N[C@H](CO)Cc1ccccc1	-18.2*	2.4	-1.7	-1.0	5.5	6.8
Oc1ccc(Cl)cc1C1=NCCNC(C(F)(F)C(F)F)=C1	-22.1*	.	.	1.8	.	-1.5
Cc1nnc(Cl)c2nn(-c3ccccc3)c(C)c12	18.6	6.1	11.4	-5.4	7.0	-5.2
N#C/C(=C/c1ccc(Sc2nc3ccccc3[nH]2)o1)c1cccc(Br)c1	.	.	-30.3	.	.	-1.1
CCCC#Cc1ccc2c(c1)O[C@@H](CN(C)C(=O)Nc1ccccc1F)[C@@H](C)CN([C@@H](C)CO)S2(=O)=O	-3.8	7.9	.	0.4	-2.6	4.4
O=C(O)C1CCCCC1C(=O)Nc1ccc(OCc2ccccc2)cc1 (stereo not drawn)	-24.1*	-35.7	-23.2	2.8	?	1.2
C[C@@H]1CN([C@@H](C)CO)C(=O)c2cc(NC(=O)Nc3ccc4c(c3)OCO4)ccc2O[C@H]1CN(C)Cc1ccc(Oc2ccccc2)cc1	0.6	14.5	.	0.0	?	89.0*
Cn1ccc(=O)c2cc([N+](=O)[O-])ccc21	-25.6*	2.9	.	3.1	-1.8	.
O=C(/C=C/c1ccc(Cl)c([N+](=O)[O-])c1)Nc1ccc(NC(=O)c2ccco2)cc1	3.6	-1.7	7.2	0.0	2.3	.
Clc1cccc(Cl)c1CSc1nnc(-c2ccncc2)s1	2.7	-3.6	-31.0	1.7	70.1*	.
COc1ccc(C#Cc2ccc3c(c2)[C@H]2[C@H](CCN2C(=O)CC2CC2)[C@H](CO)N3)cc1	0.8	1.4	.	2.4	15.5	1.0
COc1cc(OC)c(N(C)C(=O)c2cn(C)c(=O)c3cc(OC)c(OC)cc23)cc1Cl	-5.0	-0.4	32.9	-5.6	0.9	126.6*
CCc1nc(N2CCCCC2C)c2oc3ccccc3c2n1 (stereo not drawn)	.	.	17.4	.	.	85.7*
Cc1ccc(S(=O)(=O)Nc2ccc3c(c2)C(=O)N([C@H](C)CO)C[C@@H](C)[C@@H](CN(C)S(=O)(=O)c2cn(C)cn2)OCCCC[C@H](C)O3)cc1	0.8	-3.2	.	-3.2	34.0*	47.4
COCC#Cc1cnc2c(c1)C(=O)N([C@H](C)CO)C[C@H](C)[C@@H](CN(C)C(=O)CN1CCOCC1)O2	1.4	-0.9	.	14.7	-3.8	1.8
Cc1ccc(S(=O)(=O)Nc2ccc3c(c2)C(=O)N([C@H](C)CO)C[C@H](C)[C@H](CN(C)C(=O)CCCN(C)C)OCCCC[C@H](C)O3)cc1	-1.7	-1.1	.	-7.5	1.0	-0.2
Cc1ccc(S(=O)(=O)Nc2ccc3c(c2)C(=O)N([C@@H](C)CO)C[C@@H](C)[C@@H](CN(C)C(=O)C2CCCCC2)OCCCC[C@@H](C)O3)cc1	-3.5	-0.7	.	-1.1	16.1	0.5
Cc1ccc2nc(-c3ccc(NS(=O)(=O)c4ccc(F)cc4)cc3)sc2c1	.	.	108.9*	.	.	-4.8
Cc1ccc(S(=O)(=O)N(C)C[C@H]2Oc3ccc(N(C)C)cc3C(=O)N([C@H](C)CO)C[C@@H]2C)cc1	-1.5	4.3	.	1.7	16.6	0.6
Cc1cc(NC(=O)Nc2cccc(C(F)(F)F)c2)n(C)n1	0.1	-0.5	16.6	2.7	3.9	.
CCc1cccc(C)c1N=Cc1c(O)c2ccccc2oc1=O	-24.1*	3.9	17.6	-4.0	-5.6	-0.6
CC(C)C[C@@H](COCc1ccc(Cl)cc1)N1CCN(C(=O)c2ccc(C(F)(F)F)cc2)CCC1=O	-9.4	-2.7	.	-4.4	-4.9	.
C[C@H](CO)N1C[C@H](C)[C@H](CN(C)C(=O)Cc2ccccc2)Oc2ncc(C#Cc3ccccc3F)cc2C1=O	-6.4	-1.0	.	2.1	-2.1	0.2
SMILES	Ecoli rRNA inh	MLL AF4-AF9 inh	PfHsp90 set2	S100A4 MyoIIA	DENV2 CPE	Cneo AK release
Cn1cc(SCC(=O)NC2CCCCC2)c2ccccc21	5.0	-1.4	-27.5	0.2	2.8	7.0
COc1ccc(CCC(C)NCc2ccc(F)cc2)cc1 (stereo not drawn)	7.0	-1.3	8.8	-3.1	32.6*	0.0
CCOC(=O)CSC1=C(C#N)C(c2ccc(C)o2)CC(=O)N1 (stereo not drawn)	3.5	29.8*	9.1	-2.8	6.6	0.4
O=C(NC[C@@H]1CC[C@@H]2[C@@H](CN2Cc2cccc(Cl)c2)O1)C1CCOCC1	.	-4.6	.	14.8	17.2	.
COc1ccccc1-c1ccc(SCc2ccc(F)cc2)nn1	-30.7*	-2.1	0.9	-4.9	0.9	.
COc1cccc(-c2ccc(SCC(=O)c3ccccc3)nn2)c1	-26.9*	-4.4	-107.6	-2.6	6.9	.
C[C@H]1CN([C@@H](C)CO)C(=O)c2cc(-c3ccc(C#N)cc3)cnc2O[C@H]1CN(C)Cc1ccccn1	2.5	-9.6	.	15.0	?	-1.4
C[C@H]1CCCCO[C@@H](CN(C)C(=O)c2ccccc2)[C@@H](C)CN([C@@H](C)CO)C(=O)c2cc(NC(=O)C3CCCCC3)ccc2O1	1.7	0.4	.	-24.6	1.6	1.4
CCOC(=O)/C(C(N)=NC)=C(\O)c1ccccc1	.	.	2.3	.	.	-2.4
COc1ccc(S(=O)(=O)N2CC[C@@H]3[C@@H](CO)Nc4ccc(-c5cccc(C#N)c5)cc4[C@@H]32)cc1	-12.4	-2.9	.	14.8	-7.1	43.1
